Reference: ChEMBL document CHEMBL2434928, “New derivatives of salicylamides: Preparation and antimicrobial activity against various bacterial species” (2013)
≈ marks a conversion by molar mass, not a printed value.

How the values were obtained:
Type in all cases: functional
Mycobacterium kansasii = assay: Antimycobacterial activity against Mycobacterium kansasii DSM 44162 after 7 days; details: DSM 44162, 168 h
Procedure, shortened: (§1)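 MIC by broth microdilution in Middlebrook 7H9 with ADC enrichment. Compounds were dissolved in DMSO. Inoculum: colonies in sterile water adjusted to 0.5 McFarland, then diluted 1:1000 in sterile water. Drug-free, sterility and medium+DMSO controls were included. Wells were read visually after static incubation in the dark.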

Mycobacterium marinum = assay: Antimycobacterial activity against Mycobacterium marinum CAMP 5644 after 21 days; details: CAMP 5644, 504 h; procedure, shortened: as §1
[1] = test system: Mycolicibacterium smegmatis; assay: Antimycobacterial activity against Mycobacterium smegmatis ATCC 700084 after 3 days; details: ATCC 700084, 72 h
Procedure, shortened: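 Middlebrook 7H9 plus ADC broth microdilution MIC, with compounds in DMSO. Colonies were suspended in sterile water to 0.5 McFarland, then diluted 1:1000 in sterile water. Drug-free, sterility and DMSO controls were included. The visual read followed 3 days of static aerobic incubation at 37 °C in darkness.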

Pasteurella multocida = assay: Antimicrobial activity against Pasteurella multocida clinical isolate after 24 hrs by broth microdilution method
Procedure, shortened: (§2)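 Broth microdilution MIC in Mueller–Hinton broth, per modified NCCLS guidelines. Strains were grown on nutrient agar with 5% ovine blood. Colonies were suspended in PBS (pH 7.2–7.3), adjusted to 0.5 McFarland, then diluted 1:20 in MH broth. Compounds were in DMSO, ≤2.5% final. Drug-free, sterility and DMSO controls were included.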

Clostridium perfringens = assay: Antimicrobial activity against Clostridium perfringens CNCTC 5770 after 24 hrs by broth microdilution method; details: CNCTC 5770, 24 h
Procedure, shortened: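 Colonies grown on blood agar (nutrient agar, 5% ovine blood) were suspended in PBS pH 7.2–7.3, set to 0.5 McFarland, and diluted 1:20 in MH broth for the final inoculum. Compounds were in DMSO (≤2.5% final), tested by NCCLS-modified microdilution with drug-free, sterility and DMSO controls.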

Staphylococcus aureus [2] = assay: Antimicrobial activity against methicillin-resistant Staphylococcus aureus 3202 after 24 hrs by broth microdilution method; details: Staphylococcus aureus, 3202, 24 h
Procedure, shortened: (§3)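 Colonies grown on nutrient agar with 5% ovine blood were suspended in PBS (pH 7.2–7.3), adjusted to 0.5 McFarland, and diluted 1:20 in Mueller–Hinton broth. Compounds were dissolved in DMSO (final ≤2.5%) and tested by NCCLS-modified broth microdilution with drug-free, sterility and broth+DMSO controls.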

Staphylococcus aureus [3] = assay: Antimicrobial activity against methicillin-resistant Staphylococcus aureus 630 after 24 hrs by broth microdilution method; details: Staphylococcus aureus, 630, 24 h; procedure, shortened: as §3
Staphylococcus aureus [4] = assay: Antimicrobial activity against methicillin-resistant Staphylococcus aureus 63718 after 24 hrs by broth microdilution method; details: Staphylococcus aureus, 63718, 24 h; procedure, shortened: as §3
Bacillus cereus = assay: Antimicrobial activity against Bacillus cereus ATCC 14579 after 24 hrs by broth microdilution method; details: ATCC 14579, 24 h; procedure, shortened: as §2
Staphylococcus aureus [5] = assay: Antimicrobial activity against Staphylococcus aureus ATCC 29213 after 24 hrs by broth microdilution method; details: ATCC 29213, 24 h; procedure, shortened: as §2

Row | SMILES | MIC (Mycobacterium kansasii) [µM] | MIC (Mycobacterium marinum) [µM] | MIC [1] [µM] | MIC (Pasteurella multocida) [µM] | MIC (Clostridium perfringens) [µM] | MIC (Staphylococcus aureus [2]) [µM] | MIC (Staphylococcus aureus [3]) [µM] | MIC (Staphylococcus aureus [4]) [µM] | MIC (Bacillus cereus) [µM] | MIC (Staphylococcus aureus [5]) [µM]
1 | O=C(N[C@@H](Cc1ccccc1)C(=O)Nc1ccc(Cl)c(Cl)c1)c1ccc(Cl)cc1O | 34.5 (≈ 16 µg/mL) | 138 (≈ 64 µg/mL) | 69 (≈ 32 µg/mL) | > 552 | 34.5 (≈ 16 µg/mL) | 1.07 (≈ 0.496 µg/mL) | 2.15 (≈ 0.997 µg/mL) | 2.15 (≈ 0.997 µg/mL) | 1.07 (≈ 0.496 µg/mL) | 1.07 (≈ 0.496 µg/mL)
2 | Cc1ccc(NC(=O)c2cc(Cl)ccc2O)cc1 | 30.6 (≈ 8 µg/mL) | 61.1 (≈ 16 µg/mL) | > 978 | 1.91 (≈ 0.5 µg/mL) | > 978 | > 978 | > 978 | > 978 | 30.6 (≈ 8 µg/mL) | > 978
3 | Cc1ccc(NC(=O)[C@H](Cc2ccccc2)NC(=O)c2cc(Cl)ccc2O)cc1 | – | – | – | > 626 | > 626 | > 626 | > 626 | > 626 | > 626 | > 626
4 | CC(C)[C@H](NC(=O)OCc1ccccc1)C(=O)Oc1ccc(Cl)cc1C(=O)Nc1ccccc1 | – | – | – | > 517 | – | – | – | – | > 517 | > 517
5 | Cc1ccc(NC(=O)c2cc(Cl)ccc2OC(=O)[C@H](C)NC(=O)OCc2ccccc2)cc1 | 17.1 (≈ 8 µg/mL) | 68.5 (≈ 32 µg/mL) | > 548 | 2.14 (≈ 0.999 µg/mL) | – | – | – | – | 7.13 (≈ 3.33 µg/mL) | 34.3 (≈ 16 µg/mL)
6 | Cc1ccc(NC(=O)c2cc(Cl)ccc2OC(=O)[C@@H](NC(=O)OCc2ccccc2)C(C)C)cc1 | 129 (≈ 63.9 µg/mL) | 259 (≈ 128 µg/mL) | 259 (≈ 128 µg/mL) | 4.04 (≈ 2 µg/mL) | – | – | – | – | 32.3 (≈ 16 µg/mL) | 32.3 (≈ 16 µg/mL)
7 | Cc1ccc(NC(=O)c2cc(Cl)ccc2OC(=O)[C@H](Cc2ccccc2)NC(=O)OCc2ccccc2)cc1 | 58.9 (≈ 32 µg/mL) | 118 (≈ 64.1 µg/mL) | 236 (≈ 128 µg/mL) | 7.36 (≈ 4 µg/mL) | – | – | – | – | 29.5 (≈ 16 µg/mL) | –
8 | Cc1ccc(NC(=O)[C@@H](NC(=O)c2cc(Cl)ccc2O)C(C)C)cc1 | 88.7 (≈ 32 µg/mL) | 355 (≈ 128 µg/mL) | > 709 | 88.7 (≈ 32 µg/mL) | 88.7 (≈ 32 µg/mL) | 88.7 (≈ 32 µg/mL) | > 709 | > 709 | 22.2 (≈ 8 µg/mL) | 88.7 (≈ 32 µg/mL)
9 | CC(C)[C@H](NC(=O)OCc1ccccc1)C(=O)Oc1ccc(Cl)cc1C(=O)Nc1ccc(Br)cc1 | 14.3 (≈ 8 µg/mL) | 14.3 (≈ 8 µg/mL) | 57.2 (≈ 32 µg/mL) | 0.89 (≈ 0.498 µg/mL) | 3.57 (≈ 2 µg/mL) | 1.78 (≈ 0.997 µg/mL) | 1.78 (≈ 0.997 µg/mL) | 3.57 (≈ 2 µg/mL) | 1.78 (≈ 0.997 µg/mL) | 3.57 (≈ 2 µg/mL)
10 | O=C(N[C@@H](Cc1ccccc1)C(=O)Oc1ccc(Cl)cc1C(=O)Nc1ccc(Cl)c(Cl)c1)OCc1ccccc1 | 13.4 (≈ 8 µg/mL) | 26.8 (≈ 16 µg/mL) | 26.8 (≈ 16 µg/mL) | 0.83 (≈ 0.496 µg/mL) | 1.67 (≈ 0.998 µg/mL) | 0.2 (≈ 0.12 µg/mL) | 0.2 (≈ 0.12 µg/mL) | 0.2 (≈ 0.12 µg/mL) | 0.41 (≈ 0.245 µg/mL) | 1.67 (≈ 0.998 µg/mL)
11 | CC1(C)S[C@@H]2[C@H](NC(=O)[C@H](N)c3ccccc3)C(=O)N2[C@H]1C(=O)O [AMPICILLIN] | – | – | – | 1.43 (≈ 0.5 µg/mL) | < 0.72 | > 45.8 | > 45.8 | > 45.8 | > 45.8 | 5.72 (≈ 2 µg/mL)
12 | O=C(O)c1cn(C2CC2)c2cc(N3CCNCC3)c(F)cc2c1=O [CIPROFLOXACIN] | – | – | – | – | – | > 48.3 | > 48.3 | > 48.3 | – | > 48.3
13 | NNC(=O)c1ccncc1 [ISONIAZID] | – | 467 (≈ 64 µg/mL) | 117 (≈ 16 µg/mL) | – | – | – | – | – | – | –
